Assay results taken from ChEMBL document CHEMBL4304743, “Discovery of ( E)- N1-(3-Fluorophenyl)- N3-(3-(2-(pyridin-2-yl)vinyl)-1 H-indazol-6-yl)malonamide (CHMFL-KIT-033) as a Novel c-KIT T670I Mutant Selective Kinase Inhibitor for Gastrointestinal Stromal Tumors (GISTs)” (J Med Chem, 2019).
Calls of active or inactive are those of the source. The calls are words filed in the database; no cut-off is given here.

Experiments:
[1] = biological target: Serine/threonine-protein kinase PAK 2 (Homo sapiens, UniProt Q13177); test: Inhibition of wild-type human partial length PAK2 (P151 to R525 residues) expressed in bacterial expression system after 1 hr by Z-LYTE assay
[2] = Tmax in mouse at 1 mg/kg, iv measured after 2 to 720 mins by LC-tandem mass spectrometry analysis; type: ADME, organism-based; conditions: in vivo
[3] = Half-life in Sprague-Dawley rat at 1 mg/kg, iv measured after 2 to 720 mins by LC-tandem mass spectrometry analysis; type: ADME, organism-based; conditions: in vivo
In short: (§1)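 Male Sprague-Dawley rats (190-210 g), fasted 12 h, randomized into two groups: 1 mg/kg i.v. or 10 mg/kg p.o., both formulated in 10% DMSO/90% of 5% glucose water. Blood sampled at 2-720 min (i.v.) or 5-720 min (p.o.). Plasma protein-precipitated with methanol, caffeine internal standard, LC-MS/MS. Noncompartmental analysis; triplicate, ±SD.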

[4] = Oral bioavailability in mouse at 10 mg/kg measured after 5 to 720 mins by LC-tandem mass spectrometry analysis; type: ADME, organism-based; conditions: in vivo
[5] = biological target: Serine/threonine-protein kinase Nek1 (Homo sapiens) (UniProt Q96PY6); test: Binding affinity to wild-type human partial length NEK1 (M1 to K278 residues) expressed in bacterial expression system assessed as enzyme remaining activity at 1 uM by Kinomescan assay relative to control
In short: (§2)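 KINOMEscan competition binding panel of 468 kinases and mutants, compound at 1 μM; binding reported as percent of control.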

[6] = system: Mast/stem cell growth factor receptor Kit (Homo sapiens), P10721 [L576P]; test: Inhibition of TEL fused c-KIT L576P mutant (unknown origin) transfected in mouse BAF3 cells assessed as growth inhibition after 72 hrs by CCK8 assay; type: cell-based
In short: (§3)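 Tel-c-KIT-transformed BaF3 lines (IL-3 independent) kept in RPMI 1640 with 10% FBS, 2% L-glutamine and pen/strep. Cells at 1.5 to 5 × 10^4 cells/mL mixed with graded compound and incubated 72 h at 37 °C, 5% CO2. Viability by CCK-8 absorbance at 450 nm, normalized to DMSO. GI50 from dose–response fit.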

[7] = system: Mast/stem cell growth factor receptor Kit (Homo sapiens), P10721 [UNDEFINED MUTATION]; test: Inhibition of c-KIT 560 to 578 deletion mutant in human GISTT1 cells assessed as reduction in c-KIT autophosphorylation at Y719 residue at 0.1 uM to 3 uM after 1 hr by Western blot analysis; type: cell-based
In short: (§4)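 Serial compound dilutions applied for 1 h to GIST-T1, GIST-T1-T670I (CRISPR/Cas9 T670I knock-in, clone confirmed by Sanger sequencing) or GIST-5R cells in DMEM with 10% FBS. Cells then lysed and phospho-proteins detected by standard Western blotting.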

[8] = species: Homo sapiens; test: Induction of cell cycle arrest in human GIST5R cells harboring 560 to 578 deletion/T670I double mutant after 24 hrs; type: functional, cell-based
[9] = biological target: Mast/stem cell growth factor receptor Kit (Homo sapiens, UniProt P10721); test: Inhibition of TEL fused wild type c-KIT (unknown origin) transfected in mouse BaF3 cells assessed as reduction in phosphorylation at Y703 residue after 2 hrs by Western blot analysis; type: cell-based
[10] = system: Mast/stem cell growth factor receptor Kit (Homo sapiens), P10721 [V559D,T670I]; test: Binding affinity to human partial length c-KIT V559D/T670I double mutant (Y545 to D952 residues) expressed in bacterial expression system assessed as enzyme remaining activity at 1 uM by Kinomescan method relative to control
In short: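 KINOMEscan binding profile (DiscoverX) run at 1 μM against a panel of 468 kinases and mutants. Read-out is percent of control (%Ctrl) remaining bound.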

[11] = biological target: Platelet-derived growth factor receptor alpha (Homo sapiens, UniProt P16234); test: Inhibition of wild-type human partial length PDGFRA (V575 to D1002 residues) expressed in mammalian expression system after 1 hr by Z-LYTE assay
[12] = system: Mus musculus; test: Inhibition of ERK phosphorylation at T202/Y204 residue in tumor of human GIST5R cells xenografted in nude mouse at 100 mg/kg, po administered as single dose and measured after 2 hrs; type: functional, organism-based
In short: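 Female nu/nu mice bearing subcutaneous GIST-5R tumors (cells in Matrigel, right flank) given one oral dose of 100 mg/kg in 0.5% methylcellulose/0.4% Tween80. Tumors collected over a 2 h time course. p-c-KIT, p-ERK and p-AKT measured alongside plasma drug levels.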

[13] = system: Mast/stem cell growth factor receptor Kit (Homo sapiens), P10721 [UNDEFINED MUTATION]; test: Inhibition of c-KIT 560 to 578 deletion/T670I double mutant in human GISTT1 cells assessed as reduction in c-KIT autophosphorylation at Y719 residue at 0.1 uM to 3 uM after 1 hr by Western blot analysis; type: cell-based; in short: as §4
[14] = biological target: Casein kinase I isoform alpha (Homo sapiens, UniProt P48729); test: Inhibition of wild-type human partial length CSNK1A1 (M1 to L301 residues) expressed in mammalian expression system after 1 hr by Z-LYTE assay
[15] = system: Mus musculus; test: Inhibition of c-KIT phosphorylation at Y719 residue in tumor of human GIST5R cells xenografted in nude mouse at 100 mg/kg, po administered as single dose and measured after 2 hrs; type: functional, organism-based
In short: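 Female nu/nu mice bearing subcutaneous GIST-5R xenografts (cells in Matrigel, right flank) given one oral gavage dose of 100 mg/kg in HKI suspension (0.5% methocellulose/0.4% Tween80 in ddH2O). Tumors collected over a 2 h time course; p-c-KIT, p-ERK and p-AKT assessed by Western blot; plasma drug levels monitored in parallel.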

[16] = Apparent clearance in Sprague-Dawley rat at 10 mg/kg, po measured after 5 to 720 mins by LC-tandem mass spectrometry analysis; type: ADME, organism-based; conditions: in vivo, read-out: CL(app) (converted); in short: as §1
[17] = biological target: Platelet-derived growth factor receptor beta (Homo sapiens, UniProt P09619); test: Inhibition of wild-type human partial length PDGFRB (V582 to Y1009 residues) expressed in bacterial expression system after 1 hr by Z-LYTE assay
[18] = biological target: Serine/threonine-protein kinase pim-3 (Homo sapiens, UniProt Q86V86); test: Binding affinity to wild-type human partial length PIM3 (G16 to A317 residues) expressed in bacterial expression system assessed as enzyme remaining activity at 1 uM by Kinomescan assay relative to control; in short: as §2
[19] = Drug level in plasma of nude mouse xenograted with human GIST5R cells at 100 mg/kg, po administered as single dose and measured at 4 hrs; type: ADME, organism-based; conditions: in vivo
In short: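 GIST-5R xenograft nu/nu mice given a single 100 mg/kg oral dose; plasma drug concentration followed over a time course alongside tumor p-c-KIT, p-ERK and p-AKT.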

[20] = system: Mast/stem cell growth factor receptor Kit (Homo sapiens), P10721 [D816V]; test: Inhibition of TEL fused c-KIT D816V mutant (unknown origin) transfected in mouse BAF3 cells assessed as growth inhibition after 72 hrs by CCK8 assay; type: cell-based; in short: as §3
[21] = Half-life in mouse at 1 mg/kg, iv measured after 2 to 720 mins by LC-tandem mass spectrometry analysis; type: ADME, organism-based; conditions: in vivo
In short: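 Mice dosed 1 mg/kg i.v. or 10 mg/kg p.o.; plasma drug levels by LC-MS/MS, parameters by noncompartmental analysis; values not from triplicate testing.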

Chain of Mast/stem cell growth factor receptor Kit (Homo sapiens), P10721 [UNDEFINED MUTATION] (P10721 whole entry, looked up, stated change not applied, the tested form may be a part, canonical isoform): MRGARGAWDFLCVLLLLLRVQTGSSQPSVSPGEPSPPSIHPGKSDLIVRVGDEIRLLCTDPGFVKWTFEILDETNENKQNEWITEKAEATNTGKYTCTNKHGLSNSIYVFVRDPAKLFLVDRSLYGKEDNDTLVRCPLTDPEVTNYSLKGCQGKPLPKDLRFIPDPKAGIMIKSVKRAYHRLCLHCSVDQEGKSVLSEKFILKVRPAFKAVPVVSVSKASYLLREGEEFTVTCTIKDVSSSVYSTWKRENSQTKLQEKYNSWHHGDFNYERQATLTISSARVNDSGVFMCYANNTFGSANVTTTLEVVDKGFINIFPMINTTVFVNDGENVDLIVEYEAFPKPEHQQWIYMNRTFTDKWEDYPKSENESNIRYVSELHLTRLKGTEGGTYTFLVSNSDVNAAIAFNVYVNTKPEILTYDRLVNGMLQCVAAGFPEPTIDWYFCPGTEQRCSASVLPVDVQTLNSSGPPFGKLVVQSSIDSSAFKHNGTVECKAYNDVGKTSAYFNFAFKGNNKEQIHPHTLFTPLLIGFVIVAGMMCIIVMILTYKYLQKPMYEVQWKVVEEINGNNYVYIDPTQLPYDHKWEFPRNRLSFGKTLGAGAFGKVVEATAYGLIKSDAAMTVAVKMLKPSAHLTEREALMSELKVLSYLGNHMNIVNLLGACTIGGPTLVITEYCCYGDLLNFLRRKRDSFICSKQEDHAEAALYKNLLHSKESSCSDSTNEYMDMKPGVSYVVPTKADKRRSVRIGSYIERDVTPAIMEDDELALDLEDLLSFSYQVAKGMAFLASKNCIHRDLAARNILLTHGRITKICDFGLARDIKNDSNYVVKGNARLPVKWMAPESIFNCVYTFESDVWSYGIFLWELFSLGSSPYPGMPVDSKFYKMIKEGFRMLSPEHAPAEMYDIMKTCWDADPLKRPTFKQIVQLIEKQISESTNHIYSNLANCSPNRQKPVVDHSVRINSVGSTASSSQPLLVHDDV
Chain of Serine/threonine-protein kinase Nek1 (Homo sapiens) (Q96PY6 whole entry, the tested form may be a part): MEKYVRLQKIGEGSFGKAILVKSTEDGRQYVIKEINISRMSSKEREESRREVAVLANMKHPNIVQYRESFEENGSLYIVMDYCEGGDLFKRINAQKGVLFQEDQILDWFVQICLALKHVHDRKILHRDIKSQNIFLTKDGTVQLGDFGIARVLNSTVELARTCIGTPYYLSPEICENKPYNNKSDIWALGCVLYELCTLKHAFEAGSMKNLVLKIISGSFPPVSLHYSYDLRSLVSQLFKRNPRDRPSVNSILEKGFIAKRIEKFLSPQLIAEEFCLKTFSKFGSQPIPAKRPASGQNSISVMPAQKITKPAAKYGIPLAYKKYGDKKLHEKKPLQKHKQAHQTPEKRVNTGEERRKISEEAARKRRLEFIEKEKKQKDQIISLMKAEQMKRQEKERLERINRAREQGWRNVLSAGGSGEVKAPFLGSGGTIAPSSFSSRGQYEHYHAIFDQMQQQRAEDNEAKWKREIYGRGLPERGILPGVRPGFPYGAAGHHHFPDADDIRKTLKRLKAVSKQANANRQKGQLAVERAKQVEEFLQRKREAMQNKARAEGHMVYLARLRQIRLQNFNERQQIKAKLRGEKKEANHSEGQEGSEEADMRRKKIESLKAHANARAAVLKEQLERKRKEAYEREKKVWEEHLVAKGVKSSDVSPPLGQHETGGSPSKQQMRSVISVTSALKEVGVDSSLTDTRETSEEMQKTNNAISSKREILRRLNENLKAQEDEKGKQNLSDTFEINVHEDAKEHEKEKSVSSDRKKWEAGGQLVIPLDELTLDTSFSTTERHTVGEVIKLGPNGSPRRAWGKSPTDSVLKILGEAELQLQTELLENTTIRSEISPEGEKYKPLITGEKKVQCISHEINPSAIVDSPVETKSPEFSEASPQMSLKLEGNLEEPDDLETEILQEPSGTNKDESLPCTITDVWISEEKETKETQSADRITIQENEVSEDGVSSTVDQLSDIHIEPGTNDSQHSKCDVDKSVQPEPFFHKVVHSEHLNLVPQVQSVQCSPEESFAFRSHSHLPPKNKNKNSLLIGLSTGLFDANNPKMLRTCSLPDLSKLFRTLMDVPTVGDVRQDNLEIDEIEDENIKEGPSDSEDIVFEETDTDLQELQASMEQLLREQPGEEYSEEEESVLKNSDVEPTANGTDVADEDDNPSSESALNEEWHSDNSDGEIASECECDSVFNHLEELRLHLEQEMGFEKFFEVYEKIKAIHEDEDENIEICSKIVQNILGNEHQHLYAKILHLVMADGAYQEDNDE
Chain of Platelet-derived growth factor receptor alpha (P16234 whole entry, the tested form may be a part): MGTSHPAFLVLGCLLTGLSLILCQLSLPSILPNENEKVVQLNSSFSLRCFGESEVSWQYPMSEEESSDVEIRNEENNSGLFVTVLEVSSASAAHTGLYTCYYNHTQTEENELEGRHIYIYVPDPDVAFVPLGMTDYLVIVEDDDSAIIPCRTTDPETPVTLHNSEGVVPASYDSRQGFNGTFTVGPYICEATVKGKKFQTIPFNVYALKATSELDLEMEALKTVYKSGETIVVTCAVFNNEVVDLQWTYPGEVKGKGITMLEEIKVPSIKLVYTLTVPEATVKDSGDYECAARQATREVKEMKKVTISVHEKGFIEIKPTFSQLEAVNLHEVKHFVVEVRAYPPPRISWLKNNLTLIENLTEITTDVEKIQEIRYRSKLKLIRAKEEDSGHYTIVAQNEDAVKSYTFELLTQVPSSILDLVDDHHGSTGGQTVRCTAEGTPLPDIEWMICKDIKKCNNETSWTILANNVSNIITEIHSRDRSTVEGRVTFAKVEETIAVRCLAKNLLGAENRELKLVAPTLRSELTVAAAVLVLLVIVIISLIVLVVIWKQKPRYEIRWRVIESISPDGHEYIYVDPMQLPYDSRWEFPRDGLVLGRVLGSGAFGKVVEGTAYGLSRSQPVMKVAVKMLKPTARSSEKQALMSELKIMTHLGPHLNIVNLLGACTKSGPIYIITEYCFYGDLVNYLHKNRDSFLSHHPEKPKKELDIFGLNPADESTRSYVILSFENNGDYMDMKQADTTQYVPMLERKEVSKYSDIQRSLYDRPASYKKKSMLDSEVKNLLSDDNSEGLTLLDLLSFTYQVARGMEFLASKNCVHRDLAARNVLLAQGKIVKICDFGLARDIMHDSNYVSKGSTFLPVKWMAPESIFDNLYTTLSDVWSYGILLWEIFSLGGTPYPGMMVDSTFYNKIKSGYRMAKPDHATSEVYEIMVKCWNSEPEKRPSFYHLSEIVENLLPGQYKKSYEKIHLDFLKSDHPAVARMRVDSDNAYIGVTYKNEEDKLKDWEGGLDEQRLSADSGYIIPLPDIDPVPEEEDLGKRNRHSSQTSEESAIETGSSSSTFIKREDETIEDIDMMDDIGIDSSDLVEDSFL
Chain of Mast/stem cell growth factor receptor Kit (Homo sapiens), P10721 [D816V] (P10721 whole entry D816V, the tested form may be a part): as the sequence (P10721 whole entry, looked up, stated change not applied, the tested form may be a part, canonical isoform) above, with D816V counted along it
Chain of Serine/threonine-protein kinase PAK 2 (Q13177 whole entry, the tested form may be a part): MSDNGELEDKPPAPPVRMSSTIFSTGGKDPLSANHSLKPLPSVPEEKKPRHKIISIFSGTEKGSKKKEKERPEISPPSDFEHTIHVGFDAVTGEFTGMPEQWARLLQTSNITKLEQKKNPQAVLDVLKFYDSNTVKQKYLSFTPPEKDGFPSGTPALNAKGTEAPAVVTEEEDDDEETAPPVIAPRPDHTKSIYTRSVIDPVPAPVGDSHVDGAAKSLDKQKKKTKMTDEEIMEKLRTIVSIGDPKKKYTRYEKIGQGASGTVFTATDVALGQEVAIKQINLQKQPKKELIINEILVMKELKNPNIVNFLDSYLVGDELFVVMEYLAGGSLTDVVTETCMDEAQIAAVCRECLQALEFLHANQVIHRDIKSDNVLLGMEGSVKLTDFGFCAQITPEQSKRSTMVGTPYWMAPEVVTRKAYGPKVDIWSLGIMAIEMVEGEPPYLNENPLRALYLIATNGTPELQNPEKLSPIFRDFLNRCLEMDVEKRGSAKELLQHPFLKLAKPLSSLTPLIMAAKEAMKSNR

`O=C(CC(=O)Nc1ccc2c(/C=C/c3ccccn3)n[nH]c2c1)Nc1cccc(F)c1` showed an IC50 [1] of over 10 µM, a Tmax [2] of 1.8 min and a half-life [3] of 10.4 h. For the same compound, the bioavailability [4] was 16.4%, the Activity [5] was 0% and the GI50 [6] was 0.157 µM. For the same compound, the inhibition [7] was “Active”, the Activity [8] was “Dose-dependent effect” and the EC50 [9] was over 1 µM. For the same compound, the Activity [10] was under 1%, the IC50 [11] was 7.78 µM and the inhibition [12] was “inactive”. For the same compound, the inhibition [13] was “Active”, the IC50 [14] was over 10 µM and the inhibition [15] was “inactive”. The CL/F [16] was 207 mL/min/kg, the IC50 [17] was 2.08 µM and the Activity [18] was 0%. The Drug uptake [19] was “Not Active”, the GI50 [20] was 3.46 µM and the half-life [21] was 4.9 h.
